Assay results reported in ChEMBL document CHEMBL1127847, “Cyclic GMP phosphodiesterase inhibitors. 2. Requirement of 6-substitution of quinazoline derivatives for potent and selective inhibitory activity” (J Med Chem, 1994).

Key:
Sus scrofa = organism: Sus scrofa; test: Relaxant effect on PGF2-alpha precontracted porcine coronary arteries; assay type: functional, organism-based
In short: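 Porcine coronary strips held at 1 g resting tension. Endothelium confirmed by 7 × 10^-9 M bradykinin relaxation after 50 mM KCl. Contraction with PGF2α (final 10^-5 M); at plateau, cumulative concentration-relaxation curves built. Relaxation expressed as % of PGF2α contraction. EC50 from the log cumulative plot, mean ± SEM (n given).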

Phosphodiesterase 3A = biological target: T1, Phosphodiesterase 3A (Sus scrofa, UniProt Q9XSW7); test: Inhibition of cGMP-inhibited PDE 3 from porcine aorta
T1 sequence (Q9XSW7 whole entry): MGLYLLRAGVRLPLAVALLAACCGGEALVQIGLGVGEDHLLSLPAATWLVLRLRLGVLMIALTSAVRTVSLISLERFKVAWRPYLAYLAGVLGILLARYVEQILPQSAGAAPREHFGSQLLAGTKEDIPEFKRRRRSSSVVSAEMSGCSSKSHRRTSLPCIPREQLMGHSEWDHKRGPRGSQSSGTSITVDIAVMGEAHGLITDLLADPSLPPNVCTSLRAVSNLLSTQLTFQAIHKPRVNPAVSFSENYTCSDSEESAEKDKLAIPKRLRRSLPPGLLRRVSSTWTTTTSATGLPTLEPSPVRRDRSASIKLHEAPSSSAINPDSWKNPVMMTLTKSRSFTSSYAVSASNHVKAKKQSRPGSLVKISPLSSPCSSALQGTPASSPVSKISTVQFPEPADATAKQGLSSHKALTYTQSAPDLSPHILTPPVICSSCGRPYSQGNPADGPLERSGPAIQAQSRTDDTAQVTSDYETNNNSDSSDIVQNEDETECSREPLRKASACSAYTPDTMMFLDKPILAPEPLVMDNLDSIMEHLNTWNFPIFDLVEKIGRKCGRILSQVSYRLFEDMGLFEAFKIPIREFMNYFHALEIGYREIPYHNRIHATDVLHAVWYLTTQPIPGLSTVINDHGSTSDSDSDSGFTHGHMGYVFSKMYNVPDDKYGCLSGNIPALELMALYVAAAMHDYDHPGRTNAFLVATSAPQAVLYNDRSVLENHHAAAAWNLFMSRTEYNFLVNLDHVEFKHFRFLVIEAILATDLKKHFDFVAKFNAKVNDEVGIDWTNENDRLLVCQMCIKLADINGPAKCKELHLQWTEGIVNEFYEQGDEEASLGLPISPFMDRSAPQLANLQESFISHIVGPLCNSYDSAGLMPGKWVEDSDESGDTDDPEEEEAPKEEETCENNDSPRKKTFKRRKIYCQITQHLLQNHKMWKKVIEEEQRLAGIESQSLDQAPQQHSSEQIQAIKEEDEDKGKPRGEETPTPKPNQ
In short: (§1)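 Porcine aorta PDE isozyme, two-step radioisotopic assay with 1 µM [3H]substrate: cGMP for type I, cAMP for types II, III and IV. Compounds dissolved in DMSO, diluted in assay buffer over 10^-8 to 10^-4 M, final DMSO under 0.4% (v/v). IC50 taken from the log concentration-inhibition plot (at least three points), mean ± SEM of at least three experiments.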

Phosphodiesterase 4A = biological target: T2, Phosphodiesterase 4A (Sus scrofa, UniProt O77823); test: Inhibition of cAMP specific-PDE 4 from porcine aorta; in short: as §1
T2 sequence (O77823 whole entry): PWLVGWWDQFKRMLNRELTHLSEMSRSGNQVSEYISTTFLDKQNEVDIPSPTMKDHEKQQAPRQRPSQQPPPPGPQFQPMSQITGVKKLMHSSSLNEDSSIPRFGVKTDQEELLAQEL

Phosphodiesterase 1 = Phosphodiesterase 1 (Homo sapiens, UniProt P54750+Q01064+Q14123); test: Inhibition of Ca++ calmodulin dependent-PDE 1 from porcine aorta; assay type: protein assay, Sus scrofa; conditions: target entry is the homologue from another species; in short: as §1
[1] = biological target: cGMP-dependent 3',5'-cyclic phosphodiesterase (Homo sapiens, UniProt O00408); test: Inhibition of cGMP stimulated-PDE 2 from porcine aorta; parameters: species or system Sus scrofa; conditions: target entry is the homologue from another species; in short: as §1
Chain of cGMP-dependent 3',5'-cyclic phosphodiesterase (O00408 whole entry): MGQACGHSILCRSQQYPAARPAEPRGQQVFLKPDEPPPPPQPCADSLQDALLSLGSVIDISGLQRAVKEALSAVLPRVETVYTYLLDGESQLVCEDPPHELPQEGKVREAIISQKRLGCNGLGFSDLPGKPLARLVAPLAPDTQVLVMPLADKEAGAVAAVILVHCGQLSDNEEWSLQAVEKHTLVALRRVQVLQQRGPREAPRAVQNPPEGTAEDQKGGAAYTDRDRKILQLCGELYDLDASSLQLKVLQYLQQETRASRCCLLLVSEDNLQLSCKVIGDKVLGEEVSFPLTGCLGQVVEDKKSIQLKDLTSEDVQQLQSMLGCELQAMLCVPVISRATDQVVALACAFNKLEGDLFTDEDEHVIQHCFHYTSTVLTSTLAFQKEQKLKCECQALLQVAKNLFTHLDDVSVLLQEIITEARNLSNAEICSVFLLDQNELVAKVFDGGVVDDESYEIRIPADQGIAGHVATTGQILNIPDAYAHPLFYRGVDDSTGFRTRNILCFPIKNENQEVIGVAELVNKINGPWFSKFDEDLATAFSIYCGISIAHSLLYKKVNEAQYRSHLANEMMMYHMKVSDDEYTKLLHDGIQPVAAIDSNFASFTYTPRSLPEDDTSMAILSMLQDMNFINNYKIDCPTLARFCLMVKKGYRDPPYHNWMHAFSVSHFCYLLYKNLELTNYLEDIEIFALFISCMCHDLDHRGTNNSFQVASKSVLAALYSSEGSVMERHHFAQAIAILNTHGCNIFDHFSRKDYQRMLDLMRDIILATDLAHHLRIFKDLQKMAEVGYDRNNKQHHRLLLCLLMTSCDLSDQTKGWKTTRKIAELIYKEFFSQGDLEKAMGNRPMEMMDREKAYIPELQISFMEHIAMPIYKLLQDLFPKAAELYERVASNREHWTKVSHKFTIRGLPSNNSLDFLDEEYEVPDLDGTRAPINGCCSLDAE

How did the EC50 (Sus scrofa) turn out when `COc1cc2c(NCc3ccc4c(c3)OCO4)ncnc2c(OC)c1OC` was run?
Its EC50 is 2.13 µM.

How did the IC50 (Phosphodiesterase 3A) turn out when `CSc1ccc2ncnc(NCc3ccc4c(c3)OCO4)c2c1` was run?
Its IC50 is over 100 µM.

What about the EC50 (Sus scrofa) of the same molecule?
The EC50 was 0.12 µM.

And the IC50 (Phosphodiesterase 4A)?
The IC50 was over 100 µM.

And the IC50 (Phosphodiesterase 1)?
The IC50 was over 100 µM.

And the IC50 [1]?
The IC50 was over 100 µM.

Which EC50 (Sus scrofa) does the source give for `COc1ccc2ncnc(NCc3ccc4c(c3)OCO4)c2c1` here?
The EC50 was 1.19 µM.

What about the IC50 (Phosphodiesterase 4A) of the same molecule?
Its IC50 is over 100 µM.

What about the IC50 (Phosphodiesterase 1) of the same molecule?
The IC50 was over 100 µM.

And the IC50 [1]?
Its IC50 is over 100 µM.

Which IC50 (Phosphodiesterase 3A) does the source give for `Clc1ccc2ncnc(NCc3ccc4c(c3)OCO4)c2c1` here?
The IC50 was over 100 µM.

And the EC50 (Sus scrofa)?
The EC50 was 0.19 µM.

What about the IC50 (Phosphodiesterase 4A) of the same molecule?
The IC50 was over 100 µM.

And the IC50 (Phosphodiesterase 1)?
The IC50 was over 100 µM.

And the IC50 [1]?
The IC50 was over 100 µM.

What does the source list for `N#Cc1ccc2ncnc(NCc3ccc4c(c3)OCO4)c2c1`?
IC50 (Phosphodiesterase 3A): > 100 µM; EC50 (Sus scrofa): 0.3 µM; IC50 (Phosphodiesterase 4A): > 100 µM; IC50 (Phosphodiesterase 1): > 100 µM; IC50 [1]: > 100 µM

What does the source list for `Cc1ccc2ncnc(NCc3ccc4c(c3)OCO4)c2c1`?
IC50 (Phosphodiesterase 3A): > 100 µM; EC50 (Sus scrofa): 1.56 µM; IC50 (Phosphodiesterase 4A): > 100 µM; IC50 (Phosphodiesterase 1): > 100 µM; IC50 [1]: > 100 µM
